Measurements reported in ChEMBL document CHEMBL1671835, “Discovery of a Potent, S1P3-Sparing Benzothiazole Agonist of Sphingosine-1-Phosphate Receptor 1 (S1P1)” (ACS Med Chem Lett, 2011).
Active and inactive are the calls of the source. The rule behind the calls is not given here.

What was measured:
[1] = molecular target: T1, Sphingosine 1-phosphate receptor 1 (Homo sapiens, UniProt P21453); assay: Agonist activity at human S1P1 receptor expressed in human U2OS cells co-expressing eGFP assessed as receptor internalization after 1 hr; type: functional, cell-based
T1 sequence (P21453 whole entry, the tested form may be a part): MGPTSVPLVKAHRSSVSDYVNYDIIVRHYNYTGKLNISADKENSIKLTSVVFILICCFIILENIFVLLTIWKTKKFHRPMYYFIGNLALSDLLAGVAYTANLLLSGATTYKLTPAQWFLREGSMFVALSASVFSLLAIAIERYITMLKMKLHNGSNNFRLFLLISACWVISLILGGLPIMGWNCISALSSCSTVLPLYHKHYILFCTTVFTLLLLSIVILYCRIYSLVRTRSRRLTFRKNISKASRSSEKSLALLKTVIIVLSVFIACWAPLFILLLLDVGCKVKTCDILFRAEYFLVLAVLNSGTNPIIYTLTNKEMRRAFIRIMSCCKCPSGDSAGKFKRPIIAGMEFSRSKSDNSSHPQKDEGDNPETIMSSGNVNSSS
Procedure, shortened: (§1)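 hS1P1-GFP fusion expressed in U2OS cells; agonism read as receptor internalization. Percent efficacy is relative to 1.00 μM reference agonist, and >top concentration is reported when activity stays under 10% of control. Each value is the mean of at least two determinations.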

[2] = molecular target: T1, Sphingosine 1-phosphate receptor 1; assay: Agonist activity at human S1P1 receptor expressed in human U2OS cells co-expressing eGFP assessed as receptor internalization after 1 hr relative to 1-(4-(6-benzylbenzofuran-2-yl)-3-fluorobenzyl)azetidine-3-carboxylic acid; type: functional, cell-based; procedure, shortened: as §1
[3] = molecular target: T2, Sphingosine 1-phosphate receptor 3 (Homo sapiens, UniProt Q99500); assay: Agonist activity at human S1P3 receptor expressed in CHO-K1 cells co-expressing Gq/i5 G-protein assessed as calcium mobilization by FLIPR assay; type: functional, cell-based
T2 sequence (Q99500 whole entry): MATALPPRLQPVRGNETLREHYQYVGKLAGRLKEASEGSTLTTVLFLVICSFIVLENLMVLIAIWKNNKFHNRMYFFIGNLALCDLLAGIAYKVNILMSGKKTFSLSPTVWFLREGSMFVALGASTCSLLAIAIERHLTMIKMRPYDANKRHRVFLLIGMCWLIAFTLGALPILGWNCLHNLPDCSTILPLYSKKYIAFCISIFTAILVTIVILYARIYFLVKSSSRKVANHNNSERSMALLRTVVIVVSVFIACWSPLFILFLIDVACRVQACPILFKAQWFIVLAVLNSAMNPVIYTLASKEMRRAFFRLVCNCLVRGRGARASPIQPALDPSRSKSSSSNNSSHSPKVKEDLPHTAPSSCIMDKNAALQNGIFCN
Procedure, shortened: (§2)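 hS1P3 and Gq/i5 co-transfected into CHO-K1 cells; agonism read as Ca2+ mobilization. Percent efficacy is relative to 0.200 μM S1P, and >top concentration is reported when activity stays under 10% of control. Each value is the mean of at least two determinations.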

[4] = molecular target: T2, Sphingosine 1-phosphate receptor 3; assay: Agonist activity at human S1P3 receptor expressed in CHO-K1 cells co-expressing Gq/i5 G-protein assessed as calcium mobilization by FLIPR assay relative to S1P; type: functional, cell-based; procedure, shortened: as §2
[5] = test system: Rattus norvegicus; assay: Immunomodulatory activity in Lewis rat assessed as reduction of circulating lymphocytes count at 1 mg/kg, po after 24 hrs relative to control; type: functional; design: scale not given: the % may be the effect or the level left
Procedure, shortened: (§3)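 Female Lewis rats dosed orally at 0.3, 1.0 or 3.0 mg/kg in 20% captisol, pH 2, N = 5/group. Blood lymphocyte counts and plasma concentration taken 24 h postdose. Compared with vehicle by ANOVA/Dunnett's test, P < 0.05.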

[6] = Fraction unbound in rat plasma at 5 ug/ml by ultracentrifugation analysis; type: ADME, cell-free
Procedure, shortened: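 Plasma protein binding determined by ultracentrifugation at 5.0 μg/mL test compound.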

[7] = test system: Rattus norvegicus; assay: Immunomodulatory activity in po dosed Lewis rat assessed as reduction of circulating lymphocytes count after 24 hrs; type: functional, organism-based; procedure, shortened: as §3
[8] = test system: Rattus norvegicus; assay: Immunomodulatory activity in Lewis rat assessed as reduction of circulating lymphocytes count at 0.3 mg/kg, po after 24 hrs relative to control; type: functional; procedure, shortened: as §3
[9] = test system: Rattus norvegicus; assay: Immunomodulatory activity in Lewis rat assessed as reduction of circulating lymphocytes count at 3 mg/kg, po after 24 hrs relative to control; type: functional; procedure, shortened: as §3
[10] = test system: Rattus norvegicus; assay: Immunosuppressive activity in delayed-type hypersensitivity Lewis rat model assessed as reduction of ovalbumin/complete Freund's adjuvant-induced ear swelling at 0.3 mg/kg, po qd for 10 days; type: functional, organism-based; design: dose 0.3 mg/kg
Procedure, shortened: (§4)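 Female Lewis rats dosed orally once daily for 10 days at 0.1–3.0 mg/kg in 20% captisol, pH 2 (N = 8/group; N = 4 at 3.0 mg/kg). On day 1 rats were immunized with ovalbumin plus complete Freund's adjuvant. One week later ovalbumin was injected intracutaneously into one ear. Ear-thickness change and blood lymphocytes measured 48 h after challenge; compared with vehicle by ANOVA/Dunnett's test.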

[11] = test system: Rattus norvegicus; assay: Immunosuppressive activity in delayed-type hypersensitivity Lewis rat model assessed as reduction of ovalbumin/complete Freund's adjuvant-induced ear swelling at 1 to 3 mg/kg, po qd for 10 days; type: functional, organism-based; procedure, shortened: as §4
[12] = Clearance in Sprague-Dawley rat at 2 mg/kg, iv and 15 mg/kg, po; type: ADME, organism-based; conditions: in vivo
Procedure, shortened: (§5)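 Female Sprague-Dawley rats, N = 3 per route: iv 2 mg/kg in DMSO; po 15 mg/kg in 20% captisol, pH 2. Clearance expressed also as percent of liver blood flow.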

[13] = Volume of distribution at steady state in Sprague-Dawley rat at 2 mg/kg, iv and 15 mg/kg, po; type: ADME, organism-based; conditions: in vivo, read-out: Vdss; procedure, shortened: as §5
[14] = Half life in Sprague-Dawley rat at 2 mg/kg, iv and 15 mg/kg, po; type: ADME, organism-based; conditions: in vivo; procedure, shortened: as §5
[15] = Mean residence time in Sprague-Dawley rat at 2 mg/kg, iv and 15 mg/kg, po; type: ADME, organism-based; conditions: in vivo; procedure, shortened: as §5
[16] = Oral bioavailability in Sprague-Dawley rat at 15 mg/kg; type: ADME, organism-based; conditions: in vivo; procedure, shortened: as §5
[17] = Clearance in cynomolgus monkey at 4 mg/kg, iv and 10 mg/kg, po; type: ADME, organism-based, Macaca fascicularis; conditions: in vivo
Procedure, shortened: (§6)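 Male cynomolgus monkeys, N = 3 per route: iv 4 mg/kg in 20% captisol, pH 4; po 10 mg/kg in 20% captisol with 1% pluronic F68 and 1% HPMC, pH 2. Clearance expressed also as percent of liver blood flow.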

[18] = Volume of distribution at steady state in cynomolgus monkey at 4 mg/kg, iv and 10 mg/kg, po; type: ADME, organism-based, Macaca fascicularis; conditions: in vivo, read-out: Vdss; procedure, shortened: as §6
[19] = Half life in cynomolgus monkey at 4 mg/kg, iv and 10 mg/kg, po; type: ADME, organism-based, Macaca fascicularis; conditions: in vivo; procedure, shortened: as §6
[20] = Mean residence time in cynomolgus monkey at 4 mg/kg, iv and 10 mg/kg, po; type: ADME, organism-based, Macaca fascicularis; conditions: in vivo; procedure, shortened: as §6
[21] = Oral bioavailability in cynomolgus monkey at 10 mg/kg; type: ADME, organism-based, Macaca fascicularis; conditions: in vivo; procedure, shortened: as §6
[22] = test system: Cynomolgus monkey; assay: Liver blood flow in cynomolgus monkey at 4 mg/kg, iv and 10 mg/kg, po; type: ADME, organism-based, Macaca fascicularis; conditions: in vivo; procedure, shortened: as §6
[23] = test system: Rattus norvegicus; assay: Liver blood flow in Sprague-Dawley rat at 2 mg/kg, iv and 15 mg/kg, po; type: ADME, organism-based; conditions: in vivo; procedure, shortened: as §5
[24] = Inhibition of human cytochrome P450; type: ADME
[25] = Mutagenic activity in Salmonella Typhimurium by Ames test; type: toxicity; conditions: salmonella enterica subsp. enterica serovar typhimurium
[26] = test system: Rattus norvegicus; assay: Cardiotoxicity in rat assessed as effect on heart rate at 30 mg/kg, po; type: toxicity, organism-based; design: dose 30 mg/kg, route oral; conditions: in vivo
Procedure, shortened: (§7)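 Telemetered rats given oral doses; heart rate and mean arterial pressure monitored to set a no-effect level.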

[27] = test system: Rattus norvegicus; assay: Cardiotoxicity in rat assessed as effect on mean arterial pressure at 30 mg/kg, po; type: toxicity, organism-based, Artery; design: dose 30 mg/kg, route oral; conditions: in vivo; procedure, shortened: as §7
[28] = test system: Rattus norvegicus; assay: Toxicity in Sprague-Dawley rat assessed as proconvulsive activity at 100 mg/kg, po qd for 4 days; type: organism-based; design: dose 100 mg/kg, route oral; conditions: in vivo, 96 h
Procedure, shortened: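 Sprague-Dawley rats (N = 3) dosed orally at 100 mg/kg once daily for 4 days and observed for proconvulsive activity.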

[29] = Cmax in Sprague-Dawley rat at 100 mg/kg, po qd for 4 days; type: ADME, organism-based; design: dose 100 mg/kg, route oral; conditions: in vivo
[30] = AUC (0 to 24 hrs) in Sprague-Dawley rat at 100 mg/kg, po qd for 4 days; type: ADME, organism-based; design: time < 24 hr, dose 100 mg/kg, route oral; conditions: plasma

O=C(O)C1CN(Cc2ccc(-c3nc4cc(Cc5ccc(F)c(F)c5)ccc4s3)c(F)c2)C1
EC50 [1]: 30 nM
Efficacy [2]: 151%
EC50 [3]: 967 nM
Efficacy [4]: 19%

O=C(O)C1CN(Cc2ccc(-c3nc4ccc(Cc5ccccc5)cc4[nH]3)c(F)c2)C1
EC50 [1]: > 6250 nM
EC50 [3]: > 25000 nM

O=C(O)C1CN(Cc2ccc(-n3cc4cc(Cc5ccccc5)ccc4n3)c(F)c2)C1
EC50 [1]: 2890 nM
Efficacy [2]: 53%
EC50 [3]: 1110 nM
Efficacy [4]: 43%

Cc1ccccc1Cc1ccc2sc(-c3ccc(CN4CC(C(=O)O)C4)cc3F)nc2c1
EC50 [1]: 26 nM
Efficacy [2]: 118%
EC50 [3]: 2440 nM
Efficacy [4]: 40%
Activity [5]: 63%

O=C(O)C1CN(Cc2ccc(-c3nc4cc(Cc5ccc(Cl)cc5)ccc4s3)c(F)c2)C1
EC50 [1]: 159 nM
Efficacy [2]: 117%
EC50 [3]: > 25000 nM

O=C(O)C1CN(Cc2ccc(-c3nc4ccc(Cc5ccccc5)cc4s3)c(F)c2)C1
Efficacy [2]: 84%
Efficacy [4]: 50%

O=C(O)C1CN(Cc2ccc(-c3cc4cc(Cc5ccccc5)ccc4o3)c(F)c2)C1
Efficacy [2]: 96%
EC50 [3]: 1730 nM
Efficacy [4]: 42%
fraction unbound at 5 ug/ml [6]: 0.015

Cc1ccc(Cc2ccc3sc(-c4ccc(CN5CC(C(=O)O)C5)cc4F)nc3c2)cc1
EC50 [1]: 77 nM
Efficacy [2]: 132%
EC50 [3]: 1800 nM
Efficacy [4]: 17%

O=C(O)C1CN(Cc2ccc(-c3cn4cc(Cc5ccccc5)ccc4n3)c(F)c2)C1
EC50 [1]: 6720 nM
Efficacy [2]: 115%
EC50 [3]: > 25000 nM

O=C(O)C1CN(Cc2ccc(-c3nc4cc(Cc5c(F)cccc5F)ccc4s3)c(F)c2)C1
EC50 [1]: 126 nM
Efficacy [2]: 126%
EC50 [3]: > 25000 nM

O=C(O)C1CN(Cc2ccc(-c3nc4cc(Cc5ccccc5)ccc4s3)c(F)c2)C1
EC50 [1]: 42 nM
Efficacy [4]: 24%

O=C(O)C1CN(Cc2ccc(-c3nc4ccc(Cc5ccccc5)cc4o3)c(F)c2)C1
EC50 [1]: 94 nM
Efficacy [2]: 108%
EC50 [3]: 542 nM
Efficacy [4]: 87%

O=C(O)C1CN(Cc2ccc(-n3cc4ccc(Cc5ccccc5)cc4n3)c(F)c2)C1
EC50 [1]: 1810 nM
Efficacy [2]: 100%
EC50 [3]: 2710 nM
Efficacy [4]: 48%

O=C(O)C1CN(Cc2ccc(-c3nc4cc(Cc5ccccc5F)ccc4s3)c(F)c2)C1
Efficacy [2]: 115%
EC50 [3]: 3470 nM
Efficacy [4]: 14%
Efficacy [7]: Dose-dependent effect
Efficacy [8]: 34%
Efficacy [9]: 74%
Efficacy [10]: Active
Efficacy [11]: Active
clearance [12]: 5.5 mL/min/kg
Vd [13]: 3.3 L/kg
half-life [14]: 7.5 h
MRT [15]: 10 h
bioavailability [16]: 68%
clearance [17]: 8.33 mL/min/kg
Vd [18]: 1.6 L/kg
half-life [19]: 35.2 h
MRT [20]: 3.3 h
bioavailability [21]: 23%
LBF [22]: 19%
LBF [23]: 10%
inhibition (INH) [24]: Not Active
Activity [25]: Non-toxic
Activity [26]: Non-toxic
Activity [27]: Non-toxic
Activity [28]: Non-toxic
Cmax [29]: 49000 ng/mL
AUC at 24 h [30]: 987 µg·h/mL
fraction unbound at 5 ug/ml [6]: 0.021
Activity [5]: 63%

O=C(O)C1CN(Cc2ccc(-c3nc4cc(Cc5cccc(F)c5)ccc4s3)c(F)c2)C1
EC50 [1]: 21 nM
Efficacy [2]: 138%
EC50 [3]: 687 nM
Efficacy [4]: 22%

Cc1cccc(Cc2ccc3sc(-c4ccc(CN5CC(C(=O)O)C5)cc4F)nc3c2)c1
EC50 [1]: 54 nM
Efficacy [2]: 92%
EC50 [3]: > 2500 nM

O=C(O)C1CN(Cc2ccc(-c3nc4cc(Cc5ccc(F)cc5F)ccc4s3)c(F)c2)C1
EC50 [1]: 42 nM
Efficacy [2]: 186%
EC50 [3]: 1200 nM
Efficacy [4]: 24%

O=C(O)C1CN(Cc2ccc(-c3nc4cc(Cc5ccccc5)ccc4o3)c(F)c2)C1
EC50 [1]: 325 nM
Efficacy [2]: 105%
EC50 [3]: 354 nM
Efficacy [4]: 77%

O=C(O)C1CN(Cc2ccc(-c3nc4cc(Cc5ccccc5Cl)ccc4s3)c(F)c2)C1
EC50 [1]: 42 nM
Efficacy [2]: 121%
EC50 [3]: 4880 nM
Efficacy [4]: 41%
Activity [5]: 63%

O=C(O)C1CN(Cc2ccc(-c3cc4ccc(Cc5ccccc5)cc4o3)c(F)c2)C1
EC50 [1]: 13 nM
EC50 [3]: 679 nM
Efficacy [4]: 42%

O=C(O)C1CN(Cc2ccc(-c3cn4ccc(Cc5ccccc5)cc4n3)c(F)c2)C1
EC50 [1]: 741 nM
Efficacy [2]: 110%
EC50 [3]: 6090 nM
Efficacy [4]: 50%

O=C(O)C1CN(Cc2ccc(-c3nc4cc(Cc5ccc(F)cc5)ccc4s3)c(F)c2)C1
EC50 [1]: 33 nM
Efficacy [2]: 129%
EC50 [3]: 1910 nM
Efficacy [4]: 37%

O=C(O)C1CN(Cc2ccc(-c3nc4cc(Cc5cccc(Cl)c5)ccc4s3)c(F)c2)C1
EC50 [1]: 49 nM
Efficacy [2]: 141%
EC50 [3]: 3880 nM
Efficacy [4]: 35%
